Assay results collected from several papers.
Protocols differ between the studies behind these lines.
Target: Dual specificity mitogen-activated protein kinase kinase 3 (MAP2K3, Homo sapiens, UniProt P46734)
Sequence (P46734 1-347, as in one of the studies): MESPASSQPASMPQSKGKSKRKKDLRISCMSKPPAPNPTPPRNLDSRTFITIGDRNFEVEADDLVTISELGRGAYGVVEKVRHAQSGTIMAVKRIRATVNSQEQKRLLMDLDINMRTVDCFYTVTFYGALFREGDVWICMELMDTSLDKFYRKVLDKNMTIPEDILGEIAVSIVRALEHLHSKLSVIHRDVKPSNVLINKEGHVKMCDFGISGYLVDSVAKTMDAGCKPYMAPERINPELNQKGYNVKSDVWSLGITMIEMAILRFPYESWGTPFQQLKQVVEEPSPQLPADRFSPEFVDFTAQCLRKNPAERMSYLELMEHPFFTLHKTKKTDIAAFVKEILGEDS

With `CC1=C(C#N)[C@@H](c2ccc3[nH]nc(C)c3c2)C(C#N)=C(c2ccc(Cl)cc2)N1` the remaining binding was 53.5% (cell-free assay; competition with immobilised ligand; 1 µM).
`C=CC(=O)N1CCC(C(=O)NCC(=O)N2CCN(c3nc(-c4cnc(N)nc4C(F)F)nc(N4CCOCC4)n3)CC2)CC1` has a remaining binding of 59% (binding; competition with immobilised ligand; 1 µM).
`CO[C@@H](C)c1c(Nc2ccc([C@@H](N(C)C(=O)C3CCS(=O)(=O)CC3)C(F)(F)F)cc2)cnc2cc(Cl)nn12` gave a remaining binding of 90% (cell-free assay; competition with immobilised ligand; 1 µM).
`O=C(NCC1CCOCC1)c1n[nH]cc1NC(=O)c1c(F)cccc1F` has a remaining binding of 64% (binding; competition with immobilised ligand; 1 µM).
With `Cn1nc(C(F)(F)F)cc1-c1cnc(N2CCc3cc(S(=O)(=O)Nc4c(F)cc(Cl)cc4F)cc(N4CCCC4=O)c32)nc1` the remaining binding was 82% (cell-free assay; competition with immobilised ligand; 1 µM).
`CC1CCCN1c1nccc(-c2cnn3ncccc23)n1` (stereo not shown) gave a remaining binding of 84% (binding; 1 µM).
`c1ccc(N2CCN(Cc3nc4ccccc4[nH]3)CC2)nc1` has a remaining binding of 96% (binding; competition with immobilised ligand; 1 µM).
For `Nc1ncc2c(n1)-c1c([nH]c3ccc(C#CC4CC4)cc13)CCCC2`, the remaining binding was 93% (binding; competition with immobilised ligand; 1 µM).
For `CN(C)c1ncc(F)c(-c2cnn3ncccc23)n1`, the remaining binding was 78% (binding; 1 µM).
With `O=C(c1ccc(Nc2ncc(Cl)c(-c3ccc(Cl)s3)n2)cc1)N1CCC(N2CCCC2)CC1` the remaining binding was 15% (binding; competition with immobilised ligand; 1 µM).
`CCN1CCN(Cc2ccc(C(=O)Nc3ccc(C)c(Oc4ccc5c(c4)CC(=O)N5)c3)cc2C(F)(F)F)CC1` gave a remaining binding of 100% (binding; competition with immobilised ligand; 1 µM).
`CN(C)c1nccc(-c2cnc3ncccn23)n1` has a remaining binding of 78% (binding; 1 µM).
For `CN(C)c1ncnc(-c2ccc3nc(Nc4cc(CN5CCN(C(=O)CC(F)(F)F)CC5)ccn4)[nH]c3c2)c1Cl`, the remaining binding was 73% (cell-free assay; competition with immobilised ligand; 1 µM).
The remaining binding of `COc1cnc(Nc2cccc(S(N)(=O)=O)c2)nc1N1CCN(c2ccccc2)C(=O)C1` is reported as 84% (binding; competition with immobilised ligand; 1 µM).
`Nc1cnc(N2CCc3cc(S(=O)(=O)Nc4c(F)cc(Cl)cc4F)cc(N4CCCC4=O)c32)nc1` gave a remaining binding of 100% (cell-free assay; competition with immobilised ligand; 1 µM).
With `O=C(NCCCN1CCOCC1)c1ccc(Nc2ncc(Cl)c(-c3ccc(Cl)s3)n2)cc1` the remaining binding was 51% (binding; competition with immobilised ligand; 1 µM).
`N[C@@H]1CCN(c2nccc(-c3cnn4ncccc34)n2)C1` gave a remaining binding of 59% (binding; 1 µM).
`Cc1cnc(Nc2ccc(C(=O)N3CCC(N4CCCC4)CC3)cc2)nc1-c1cc2ccccc2s1` has a remaining binding of 42% (binding; competition with immobilised ligand; 1 µM).
`CN(c1nccc(-c2cnn3ncccc23)n1)C1CC1` has a remaining binding of 93% (binding; 1 µM).
`FC(F)(F)c1ccc2c(c1)nc(-c1cccnc1)n2C1CC1` has a remaining binding of 100% (cell-free assay; competition with immobilised ligand; 1 µM).
With `CN(CCCC(F)(F)F)c1nccc(-c2cnn3ncccc23)n1` the remaining binding was 99% (binding; 1 µM).
`COc1ncc2cc3ccccc3nc2c1C#N` has a remaining binding of 74% (cell-free assay; competition with immobilised ligand; 5 µM).
